Columns and labels:
Assay type in all cases: functional
[1] = system: SF-268; assay: Antiproliferative activity against human CNS SF268 cell line
Procedure, shortened: (§1)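 Part of the NCI ~60 human tumor cell line panel screen. Each compound was tested at five concentrations in 10-fold dilutions from 10^-4 to 10^-8 M. GI50 is read from dose-response curves as the molar concentration giving 50% inhibition of net cell growth, and is also reported as pGI50 (-log molar).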

[2] = system: NCI-H23; assay: Antiproliferative activity against human lung NCI-H23 cell line; procedure, shortened: as §1
[3] = system: UACC-62; assay: Antiproliferative activity against human melanoma UACC62 cell line; procedure, shortened: as §1
[4] = system: K562; assay: Antiproliferative activity against human leukemia K562 cell line; procedure, shortened: as §1
[5] = system: MCF7; assay: Antiproliferative activity against human breast cancer MCF7 cell line; procedure, shortened: as §1
[6] = system: SW-620; assay: Antiproliferative activity against human colon SW620 cell line; procedure, shortened: as §1
[7] = system: SN12C; assay: Antiproliferative activity against human renal SN12C cell line; procedure, shortened: as §1

GI50 [2] [µM] | GI50 [4] [µM] | GI50 [5] [µM] | GI50 [6] [µM] | Structure (SMILES) | GI50 [1] [µM] | GI50 [3] [µM] | GI50 [7] [µM]
6.31 | 5.13 | 2.69 | 5.5 | O=C(Oc1cccnc1)c1cccnc1Nc1ccnc(C(F)(F)F)c1 | 5.62 | 5.75 | 6.46
0.0363 | 0.0427 | 0.0457 | 0.0407 | O=C(Oc1cccnc1)c1ccccc1Nc1ccnc(C(F)(F)F)c1 | 0.331 | 0.288 | 0.0708
8.71 | 4.57 | 3.63 | 3.72 | O=C(Oc1ccccc1Cl)c1cccnc1Nc1ccnc(C(F)(F)F)c1 | 10 | 6.17 | 4.07
0.257 | 0.0513 | 0.282 | 0.363 | O=C(Oc1ccccc1Cl)c1ccccc1Nc1ccnc(C(F)(F)F)c1 | 2.24 | 0.309 | 0.331
2.57 | 2.4 | 4.68 | 4.57 | O=C(Oc1c(Cl)cc(Cl)cc1Cl)c1ccccc1Nc1ccnc(C(F)(F)F)c1 | 3.89 | 1.74 | 3.09
2.82 | 3.63 | 3.72 | 6.61 | O=C(Oc1ccc(Cl)cc1)c1ccccc1Nc1ccnc(C(F)(F)F)c1 | 4.37 | 2.63 | 2.95
20 | 2.69 | 33.9 | 8.13 | O=C(Oc1ccccc1Cl)c1ccccc1Nc1cccc(C(F)(F)F)c1 | 20.4 | 17 | 23.4
3.55 | 3.02 | 3.63 | 4.57 | O=C(Oc1ccc(Cl)cc1Cl)c1ccccc1Nc1ccnc(C(F)(F)F)c1 | 3.09 | 2.29 | 3.02
2.04 | 0.741 | 7.24 | 4.07 | COc1cccc(OC(=O)c2ccccc2Nc2ccnc(C(F)(F)F)c2)c1 | 4.68 | 3.09 | 5.37
2.4 | 3.24 | 4.79 | 4.37 | O=C(Oc1cccc(Cl)c1)c1ccccc1Nc1ccnc(C(F)(F)F)c1 | 3.02 | 2.04 | 2.95

Reference: ChEMBL document CHEMBL1141187, “New potential anticancer agents based on the anthranilic acid scaffold: synthesis and evaluation of biological activity” (2005)
